Compound activity (PubChem)
HKDC1 inhibitor: HKDC1 (human) hexokinase inhibition. Q2TB90. recombinant HKDC1, G6PDH/diaphorase resazurin coupled fluorescence. inhibition, % at 20 µM. 340,000 compounds, 0.16% hits. AID 493160;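 active = inhibition above about 35% when tested at 20 µM, limit read from the data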
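Material: recombinant HKDC1 hexokinase; Amount: HKDC1 at 5 µg/mL; Medium: Tris pH 8.0 buffer with MgCl2, Tween-20, BSA, BME; Schedule: 90 min reaction incubation at room temperature, dark; Technique: coupled resazurin fluorescence, excitation 525 nm, emission 613 nm.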
aDG glyco act: increases alpha dystroglycan glycosylation; 360,000 compounds, 0.22% hits; Pro5-aDG cells, alpha-DG glycosylation AlphaScreen (IIH6); 0% Pro5, 100% B10-LARGE cell signal; activation, % at 10 µM; AID 624168;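 active = activation of at least 8% versus controls, or a plate z-score of at least 8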;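 note: Pro5 are CHO cells carrying HIG-tagged alpha-DG that lacks glycosylation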
Beta2AR agonist: activates human beta-2 adrenergic receptor causing internalization; P07550; Am2.2-beta2AR cells, FAP receptor internalization, flow cytometry; response, % (test concentration not listed); 340,000 compounds, 0.43% hits;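 active = response above a set limit, near 3 SD of response in nonfluorescent compounds, cut at about 42% in these data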
Target sequence (P07550 whole entry, looked up): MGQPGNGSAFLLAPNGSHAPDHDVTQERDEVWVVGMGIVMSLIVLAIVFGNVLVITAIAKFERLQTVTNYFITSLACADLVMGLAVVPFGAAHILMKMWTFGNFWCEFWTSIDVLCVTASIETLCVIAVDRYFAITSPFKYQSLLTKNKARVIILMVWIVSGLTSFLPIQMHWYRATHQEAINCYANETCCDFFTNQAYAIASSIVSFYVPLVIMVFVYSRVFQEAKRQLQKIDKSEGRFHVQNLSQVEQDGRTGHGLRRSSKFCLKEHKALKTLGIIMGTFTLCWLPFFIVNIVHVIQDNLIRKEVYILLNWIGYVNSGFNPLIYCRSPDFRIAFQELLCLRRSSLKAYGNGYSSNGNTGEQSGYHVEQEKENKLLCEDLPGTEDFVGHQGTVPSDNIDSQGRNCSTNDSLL
H9c2 protect: protects H9c2 cardiomyocytes from peroxide injury | 360,000 compounds, 0.63% hits | protection from H2O2 cell death, % at 20 µM | H2O2 injury protection, ATPLite, 2 h;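 active = compounds giving at least 50% protection of heart cells from peroxide-induced death in the single-dose screen, raw or plate-pattern-corrected value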
PfGluPho inh: PfG6PD (Plasmodium falciparum) enzyme inhibition | PfGluPho enzyme, NADPH resazurin-diaphorase fluorescence | inhibition, % at 20 µM | 350,000 compounds, 0.78% hits | AID 504690;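 active = inhibition reaching at least a set limit at 20 µM in the primary screen, cut at about 59% in these data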
UCH37 DUB inh: inhibitors of human deubiquitinating enzyme UCH37; Q9Y5K5; AID 588478; inhibition, % (no concentration beside the values); purified proteasome/UCH37, Ub-AMC cleavage fluorescence; 330,000 compounds, 0.33% hits;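 active = mean inhibition over replicate wells above about 20%, limit read from the data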
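Signal – fluorescence, ex 355 nm, em 460 nm · System – Proteasome-bound UCH37 · Input – 0.15 nM proteasome as dispensed · Timing – 30 min preincubation with enzyme, 25 min cleavage at room temperature · Read-out basis – percent inhibition of cleavage signal versus uninhibited and no-proteasome wells · Medium – Tris-HCl pH 7.4 with ATP-MgCl2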
Hits are given with their value; . = inactive; / = no result given. Rows were chosen to be rich in hits. Some 2.1% of all compounds tested hit in one or more screens of this group.

SMILES | HKDC1 inhibitor | aDG glyco act | Beta2AR agonist | H9c2 protect | PfGluPho inh | UCH37 DUB inh
Cc1cc(O)c2c(c1)C(=O)C13C(=C2O)C(=O)[C@H]2[C@@H](O)[C@@H]1[C@H]1[C@H](O)[C@@H]3C(=O)C3=C(O)c4c(O)cc(C)cc4C(=O)C312 (some centres not stated) | 67 | . | . | . | . | 28
Nc1ccc(C(=O)NN=C2CN3CCC2CC3)cc1 | / | / | / | / | / | .
COC(=O)C1=C(c2ccc(F)cc2F)C[C@@H]2CC[C@H]1N2C(=O)NCCNC(C)=O | . | . | . | . | . | 25
CC1=CC2OC3CC4OC(=O)C=CC=CC(=O)OCCC(C)C(O)C(=O)OCC2(CC1O)C4(C)C31CO1 (configuration not stated) | . | . | . | 54 | . | /
CC(=O)OC1(C)CC(C)C(=O)C(C(O)CC2CC(=O)NC(=O)C2)C1 (configuration not stated) | . | . | 68 | . | . | /
O=c1[nH]c2ccccc2n1CCCN1CCC(n2c(=O)[nH]c3cc(Cl)ccc32)CC1 | . | . | . | 63 | . | .
CC(=O)N1CCN(C(=O)COc2ccc(N(C)S(=O)(=O)c3cccs3)cc2)CC1 | . | . | . | . | . | .
COc1ccc(C(=O)ON=C(C(N)=O)P(=O)(OC(C)C)OC(C)C)cc1 | / | / | / | / | / | .
NC(N)=Nc1ccc2[nH]c3c(c2c1)C[C@@]1(O)[C@H]2Cc4ccc(O)c5c4[C@@]1(CCN2CC1CC1)[C@H]3O5 | . | . | . | . | 97 | .
COc1cccc(N2C(=O)/C(=C/c3ccc(C)o3)C(=O)NC2=S)c1 | . | . | . | . | . | .
CN1CCN(c2ccc([N+](=O)[O-])c(NN=C3CN4CCC3CC4)c2)CC1 | / | / | / | / | / | .
C=C(C=O)CC1CC(O)[C@]2(C)OC3CC4OC5C[C@]6(C)O[C@]7(C)CCC8OC9C[C@]%10(C)OC%11C(C)=CC(=O)OC%11CC%10OC9C[C@@H](C)C8OC7CC6O[C@]5(C)CC5OC5C4OC3CC2O1 (some centres not stated) | . | . | 107 | . | . | .
C[N+](C)(N)CCOC(=O)C(O)(c1ccccc1)C1CCCCC1 (configuration not stated) | . | . | 98 | . | . | .
CCOP(=S)(OCC)Oc1ccc2c(C)c(Cl)c(=O)oc2c1 | . | . | / | . | . | .
Nc1cc(Cl)c2nonc2c1[N+](=O)[O-] | . | . | 73 | . | . | .
COc1cccc(C2/C(=C(/O)c3ccc4c(c3)OCO4)C(=O)C(=O)N2CCN2CCOCC2)c1 (configuration not stated) | . | . | . | . | . | .
O=C(OCCOc1ccccc1)c1cc(S(=O)(=O)N2CCOCC2)ccc1Cl | . | . | . | . | . | .
C=C1C(C)C2C(Cc3ccccc3)NC(=O)C23OC(=O)/C=C/C(O)CCCC(C)C/C=C/C3C1O (configuration not stated) | . | . | . | 57 | . | /
CC1=CC2C=C(C)C(C)C3C(CC(C)C)NC(=O)C23C(=O)C=CC(O)C(O)CC1 (configuration not stated) | / | / | / | / | / | .
CCC(C)N1C(=O)NC(=O)C2(Cc3c(ccc4ccccc34)N(C)C2)C1=O (configuration not stated) | . | . | . | 69 | . | .
COc1cc2c(c(OC)c1OC)-c1ccc(SC)c(=O)cc1C(N)CC2 (configuration not stated) | . | . | . | . | . | /
O=C(O)c1cc[c]([Hg][Cl])cc1 | . | . | . | . | 122 | /
COc1ccc(-n2c(/C=C/c3ccc(O)cc3)nc3ccccc3c2=O)cc1 | . | . | . | 53 | . | .
O=c1c2ccccc2nc(/C=C/c2ccc(O)cc2)n1-c1ccc(O)cc1 | . | . | . | 55 | . | .
CCC(C)C1NC(=O)C(NC(=O)C(CC(C)C)N(C)C(=O)C2CCCN2C(=O)C(C)O)C(C)OC(=O)C(Cc2ccc(OC)cc2)N(C)C(=O)C2CCCN2C(=O)C(CC(C)C)NC(=O)[C@H](C)C(=O)[C@H](C(C)C)OC(=O)CC1O (some centres not stated) | . | . | 42 | . | . | /
SMILES | HKDC1 inhibitor | aDG glyco act | Beta2AR agonist | H9c2 protect | PfGluPho inh | UCH37 DUB inh
CN1C(=O)/C(=C/c2cccn2-c2ccc3ccccc3c2)C(=O)NC1=S | . | . | 47 | . | . | .
CC(=O)OC[C@]12CCC(C)=C[C@H]1O[C@@H]1[C@H](O)[C@@H](OC(C)=O)[C@@]2(C)[C@]12CO2 | . | . | 103 | . | . | .
O=C(NN=C1CN2CCC1CC2)c1cccc(O)c1 | / | / | / | / | / | .
O=C1NC(=O)N(Cc2ccc(F)cc2)C(=O)/C1=C\c1ccc([N+](=O)[O-])s1 | . | . | . | . | 71 | /
O=C1NC(=S)NC(=O)C1=Cc1cccn1-c1ccc(O)cc1 | . | . | 71 | . | . | .
CCCNC(=O)N1[C@H]2CC[C@@H]1C(C(=O)OC)=C(c1cc3ccccc3o1)C2 | . | . | . | . | . | .
COc1cccc(N2C(=O)NC(=O)/C(=C/c3ccc4c(c3)Cc3ccccc3-4)C2=O)c1 | . | . | . | . | . | .
CCN(CC)CCN=Cc1c(O)n(CCC2=CCCCC2)c(=O)[nH]c1=O | . | . | . | . | . | .
COc1ccc(CN2C(=O)NC(=O)/C(=C/c3ccc([N+](=O)[O-])s3)C2=O)cc1 | . | . | . | . | 67 | /
Cc1cc(C)cc(N2C(=O)/C(=C\c3ccc(N4CCN(C)CC4)o3)C(=O)NC2=S)c1 | . | . | . | . | . | 24
CC(=O)OC1C(=O)OCC23CCC4(C)OC4C2OC2CC(OC(=O)C=CC=CC(=O)OCCC1C)C3(C)C21CO1 (configuration not stated) | . | . | . | 56 | . | /
COc1ccccc1N1C(=O)NC(=O)/C(=C/c2ccc([N+](=O)[O-])s2)C1=O | . | / | . | / | 72 | .
CCCC(C)n1[nH]c(=O)c2c1NC(=O)CSC2c1ccc(OC)cc1 (configuration not stated) | . | . | . | . | . | 20
COc1ccc(-n2c(/C=C/c3ccc(O)c(OC)c3)nc3ccccc3c2=O)cc1 | . | . | . | 88 | . | .
COC(=O)C1=C(c2cc3ccccc3o2)C[C@@H]2CC[C@H]1N2C(=O)NCCO | . | . | . | . | . | 27
CCOC(=O)c1c(N=CC2C(=O)NC(=O)NC2=O)sc2c1CCC2 | / | / | / | / | / | .
CCOC(=O)NC1CCc2cc(OC)c(OC)c(OC)c2-c2ccc(OC)c(=O)cc21 (configuration not stated) | . | . | . | . | . | /
